{"source": "ChEMBL document CHEMBL4043283", "about": "“Discovery and Preclinical Development of IIIM-290, an Orally Active Potent Cyclin-Dependent Kinase Inhibitor” (J Med Chem, 2018)", "key": {"[1]": {"assay": "Thermodynamic equilibrium solubility of compound in PBS at pH 7.4 after 5 hrs by shake flask method", "format": "physicochemical", "conditions": "read-out: Therm_solubility"}, "HCT-116 [2]": {"tested_on": "HCT-116", "assay": "Growth inhibition of human HCT116 cells after 48 hrs by MTT assay", "format": "functional", "conditions": "HCT-116, 48 h", "method_in_brief": "(§1)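 Cancer cell lines sourced from the National Cancer Institute (USA). Cells kept in appropriate growth medium at 37 °C, 95% humidity, 5% CO2. Antiproliferation read by tetrazolium (MTT) assay. GI50 values were determined only for compounds selected after an initial single-concentration screen.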"}, "MIA PaCa-2 [3]": {"tested_on": "MIA PaCa-2", "assay": "Cell cycle arrest in human MIAPaCa2 cells assessed as accumulation at S phase at 1.5 uM after 24 hrs by propidium iodide staining-based flow cytometric method (reference value: 33%)", "format": "functional"}, "[4]": {"assay": "AUC in Sprague-Dawley rat at 10 mg/kg, po by LC-MS/MS analysis", "format": "ADME, organism-based", "conditions": "in vivo"}, "[5]": {"assay": "AUC in BALB/c mouse at 30 mg/kg, po by LC-MS/MS analysis", "format": "ADME, organism-based", "conditions": "in vivo"}, "MIA PaCa-2 [6]": {"tested_on": "MIA PaCa-2", "assay": "Growth inhibition of human MIAPaCa2 cells after 48 hrs by MTT assay", "format": "functional", "conditions": "MIA PaCa-2, 48 h", "method_in_brief": "as §1"}, "[7]": {"molecular_target": "Dual specificity mitogen-activated protein kinase kinase 5 (Homo sapiens) (UniProt Q13163)", "sequence (Q13163 whole entry)": "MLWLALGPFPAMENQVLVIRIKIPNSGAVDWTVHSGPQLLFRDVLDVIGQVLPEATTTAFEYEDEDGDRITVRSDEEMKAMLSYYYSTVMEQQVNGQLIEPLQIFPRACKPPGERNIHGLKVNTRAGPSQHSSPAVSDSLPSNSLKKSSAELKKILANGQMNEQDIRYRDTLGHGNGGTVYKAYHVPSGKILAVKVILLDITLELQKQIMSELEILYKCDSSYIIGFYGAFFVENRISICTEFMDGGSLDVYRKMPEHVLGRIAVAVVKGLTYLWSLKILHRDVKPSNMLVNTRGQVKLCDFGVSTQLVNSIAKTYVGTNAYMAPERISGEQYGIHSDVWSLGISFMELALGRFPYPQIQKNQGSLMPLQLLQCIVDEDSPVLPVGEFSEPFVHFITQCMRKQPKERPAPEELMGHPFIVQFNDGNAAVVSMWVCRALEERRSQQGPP", "assay": "Inhibition of partial length wild type human MEK5 expressed in mammalian expression system at 0.5 uM by KINOMEscan method relative to control", "method_in_brief": "(§2)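 Competition binding screen (KINOMEscan) at 0.5 μM; primary binding read out as % of control, lower values indicating stronger interaction.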"}, "Kidney": {"tested_on": "Kidney", "assay": "Drug uptake in Sprague-Dawley rat kidney at 30 mg/kg, po after 8 hrs", "format": "ADME, organism-based", "conditions": "in vivo"}, "MIA PaCa-2 [8]": {"tested_on": "MIA PaCa-2", "assay": "Induction of apoptosis in human MIAPaCa2 cells assessed as formation of apoptotic bodies after 24 hrs by scanning electron microscopy", "format": "functional, cell-based", "method_in_brief": "(§3)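 Cells exposed to different compound concentrations for 24 h on coverslips, fixed in 2.5% glutaraldehyde in 0.1 M phosphate buffer pH 7.2 (4 °C, 24 h), postfixed in 1% OsO4 4 h, ethanol-dehydrated, critical-point dried with HMDS, gold-coated, imaged at 20 kV.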"}, "MIA PaCa-2 [9]": {"tested_on": "MIA PaCa-2", "assay": "Induction of apoptosis in human MIAPaCa2 cells assessed as chromatin condensation in nuclei after 24 hrs by scanning electron microscopy", "format": "functional, cell-based", "method_in_brief": "as §3"}, "CDK2/Cyclin A2": {"molecular_target": "CDK2/Cyclin A2 (Homo sapiens, UniProt P24941)", "assay": "Inhibition of CDK2/cyclin A (unknown origin) using histone H1 as substrate after 30 mins in presence of [33P]-gamma-ATP by filter binding assay", "format": "protein-complex assay"}, "MCF7": {"tested_on": "MCF7", "assay": "Growth inhibition of human MCF7 cells after 48 hrs by MTT assay", "format": "functional", "conditions": "MCF7, 48 h", "method_in_brief": "as §1"}, "HL-60": {"tested_on": "HL-60", "assay": "Growth inhibition of human HL60 cells at 10 uM after 48 hrs by MTT assay relative to control", "format": "functional", "conditions": "HL-60, 48 h, read-out: GI", "method_in_brief": "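Single-concentration primary screen at 10 μM by MTT assay. Cells were NCI-sourced cancer lines grown in appropriate medium at 37 °C, 95% humidity, 5% CO2. Growth inhibition is expressed relative to control.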"}, "Mus musculus [10]": {"tested_on": "Mus musculus", "assay": "Toxicity in Swiss albino mouse allografted with Swiss mouse EAC assessed as mortality at 70 to 100 mg/kg, po administered for 9 day", "format": "organism-based", "conditions": "in vivo, 216 h"}, "HCT-116 [11]": {"tested_on": "HCT-116", "assay": "Antitumor activity against human HCT116 cells xenografted in CD1 nude mouse assessed as tumor growth inhibition at 25 mg/kg, po qd administered on day 10 to 25 post tumor inoculation", "format": "functional, organism-based"}, "MIA PaCa-2 [12]": {"tested_on": "MIA PaCa-2", "assay": "Induction of apoptosis in human MIAPaCa2 cells assessed as PARP cleavage by Western blot method", "format": "functional, cell-based", "method_in_brief": "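Lysate protein quantified against a BSA standard; 70 μg resolved by SDS-PAGE, transferred to PVDF overnight at 4 °C, 30 V; blocked 1 h in 5% nonfat milk/TBST; primary antibodies 2–4 h, HRP anti-mouse secondary 1 h; ECL detection on X-ray film.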"}, "Cytochrome P450 2D6": {"molecular_target": "Cytochrome P450 2D6 (Homo sapiens, UniProt P10635)", "sequence (P10635 whole entry)": "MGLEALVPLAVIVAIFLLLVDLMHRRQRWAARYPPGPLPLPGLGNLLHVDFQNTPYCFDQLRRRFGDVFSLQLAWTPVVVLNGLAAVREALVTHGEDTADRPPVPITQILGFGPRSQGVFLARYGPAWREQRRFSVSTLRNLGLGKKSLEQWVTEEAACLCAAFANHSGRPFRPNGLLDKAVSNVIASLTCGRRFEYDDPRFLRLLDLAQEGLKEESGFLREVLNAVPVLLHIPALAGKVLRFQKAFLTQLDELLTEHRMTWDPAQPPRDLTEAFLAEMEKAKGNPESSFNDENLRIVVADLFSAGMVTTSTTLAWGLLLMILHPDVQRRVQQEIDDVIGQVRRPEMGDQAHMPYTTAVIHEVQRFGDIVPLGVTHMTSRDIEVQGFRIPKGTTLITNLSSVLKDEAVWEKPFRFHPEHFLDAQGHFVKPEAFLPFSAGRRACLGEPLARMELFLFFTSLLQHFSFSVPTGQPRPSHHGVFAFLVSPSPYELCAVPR", "assay": "Inhibition of human CYP2D6 using fluorogenic substrate preincubated with co-factor for 10 mins followed by enzyme-substrate addition by fluorometric method", "format": "ADME", "method_in_brief": "(§4)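 Cofactor plus test item or vehicle, in triplicate, preincubated 10 min at 37 °C; prewarmed enzyme–substrate mix added and incubated at 37 °C with shaking. Quench: acetonitrile (CYP2C19, CYP3A4) or 0.25 M Tris in 60% methanol (CYP2C9, CYP2D6). Metabolite fluorescence read; % inhibition computed against enzyme controls and enzyme-free blanks.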"}, "[13]": {"assay": "Intrinsic clearance in rat hepatocytes assessed per million cells at 3 uM after 180 mins by LC-MS/MS analysis", "format": "ADME, cell-based, Hepatocyte", "conditions": "read-out: CLH"}, "[14]": {"assay": "AUC in Sprague-Dawley rat at 30 mg/kg, po by LC-MS/MS analysis", "format": "ADME, organism-based", "conditions": "in vivo"}, "NCI-H226": {"tested_on": "NCI-H226", "assay": "Growth inhibition of human NCI-H226 cells after 48 hrs by MTT assay", "format": "functional", "conditions": "NCI-H226, 48 h", "method_in_brief": "as §1"}, "Liver": {"tested_on": "Liver", "assay": "Intrinsic clearance in rat liver S9 fraction assessed per mg of protein preincubated for 5 mins followed by NADPH addition measured after 30 mins by LC-MS/MS analysis", "format": "ADME, tissue-based", "conditions": "s9, 0.5 h"}, "[15]": {"assay": "Half life in rat hepatocytes at 3 uM after 180 mins by LC-MS/MS analysis", "format": "ADME, cell-based, Hepatocyte"}, "Lung": {"tested_on": "Lung", "assay": "Drug uptake in Sprague-Dawley rat lung at 30 mg/kg, po after 8 hrs", "format": "ADME, organism-based", "conditions": "in vivo"}, "MIA PaCa-2 [16]": {"tested_on": "MIA PaCa-2", "assay": "Induction of apoptosis in human MIAPaCa2 cells assessed as intracellular vesicle formation after 24 hrs by scanning electron microscopy", "format": "functional, cell-based", "method_in_brief": "as §3"}, "[17]": {"assay": "Initial concentration in BALB/c mouse at 1 mg/kg, iv by LC-MS/MS analysis", "format": "ADME, organism-based", "conditions": "in vivo"}, "CDK3/Cyclin E": {"molecular_target": "CDK3/Cyclin E (Homo sapiens, UniProt Q00526)", "sequence (P24864 whole entry)": "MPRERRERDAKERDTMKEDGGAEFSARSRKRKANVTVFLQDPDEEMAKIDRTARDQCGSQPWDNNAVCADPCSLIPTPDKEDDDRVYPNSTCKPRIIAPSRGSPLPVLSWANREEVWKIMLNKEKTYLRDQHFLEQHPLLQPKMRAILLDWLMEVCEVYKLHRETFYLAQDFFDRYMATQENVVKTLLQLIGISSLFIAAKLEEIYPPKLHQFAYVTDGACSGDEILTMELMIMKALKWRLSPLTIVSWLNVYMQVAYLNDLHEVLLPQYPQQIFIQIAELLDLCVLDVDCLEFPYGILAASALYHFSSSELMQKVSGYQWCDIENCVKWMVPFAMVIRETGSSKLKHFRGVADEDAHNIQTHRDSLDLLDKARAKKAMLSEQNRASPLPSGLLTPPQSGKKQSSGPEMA", "sequence (Q00526 whole entry)": "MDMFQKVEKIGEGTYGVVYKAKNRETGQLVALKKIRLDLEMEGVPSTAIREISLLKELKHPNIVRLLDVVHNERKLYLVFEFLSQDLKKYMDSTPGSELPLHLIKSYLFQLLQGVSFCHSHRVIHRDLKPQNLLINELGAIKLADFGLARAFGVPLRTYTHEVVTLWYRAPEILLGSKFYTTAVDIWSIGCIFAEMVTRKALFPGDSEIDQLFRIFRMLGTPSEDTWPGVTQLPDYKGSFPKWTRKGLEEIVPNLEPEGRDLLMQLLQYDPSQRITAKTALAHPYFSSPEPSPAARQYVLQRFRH", "assay": "Inhibition of CDK3/cyclin E (unknown origin) after 30 mins in presence of [33P]-gamma-ATP by filter binding assay", "format": "protein-complex assay"}, "[18]": {"assay": "Protein binding in mouse plasma at 3 uM after 5 hrs by equilibrium dialysis method", "format": "ADME, cell-free", "conditions": "read-out: PPB (converted)"}, "[19]": {"assay": "Protein binding in rat plasma at 3 uM after 5 hrs by equilibrium dialysis method", "format": "ADME, cell-free", "conditions": "read-out: PPB (converted)"}, "[20]": {"assay": "Growth inhibition of HGF after 48 hrs by MTT assay", "format": "cell-based", "conditions": "human, HGF cells"}, "MDA-MB-231": {"tested_on": "MDA-MB-231", "assay": "Growth inhibition of human MDA-MB-231 cells after 48 hrs by MTT assay", "format": "functional", "conditions": "MDA-MB-231, 48 h", "method_in_brief": "as §1"}, "[21]": {"tested_on": "Tyrosine-protein kinase ABL1 (Homo sapiens), P00519 [Q252H]", "assay": "Inhibition of partial length human ABL1 Q252H mutant expressed in mammalian expression system at 0.5 uM by KINOMEscan method relative to control", "method_in_brief": "as §2"}, "[22]": {"assay": "Apparent permeability across basolateral to apical side in human Caco2 cells after 90 mins by LC-MS/MS analysis", "format": "ADME, cell-based", "conditions": "Caco-2"}, "Mus musculus [23]": {"tested_on": "Mus musculus", "assay": "Toxicity in CD1 nude mouse xenografted with human MOLT4 cells assessed as change in body weight at 25 to 75 mg/kg, po qd administered on day 10 to 25 post tumor inoculation", "format": "organism-based", "conditions": "in vivo"}, "Cytochrome P450 2C19": {"molecular_target": "Cytochrome P450 2C19 (Homo sapiens, UniProt P33261)", "sequence (P33261 whole entry)": "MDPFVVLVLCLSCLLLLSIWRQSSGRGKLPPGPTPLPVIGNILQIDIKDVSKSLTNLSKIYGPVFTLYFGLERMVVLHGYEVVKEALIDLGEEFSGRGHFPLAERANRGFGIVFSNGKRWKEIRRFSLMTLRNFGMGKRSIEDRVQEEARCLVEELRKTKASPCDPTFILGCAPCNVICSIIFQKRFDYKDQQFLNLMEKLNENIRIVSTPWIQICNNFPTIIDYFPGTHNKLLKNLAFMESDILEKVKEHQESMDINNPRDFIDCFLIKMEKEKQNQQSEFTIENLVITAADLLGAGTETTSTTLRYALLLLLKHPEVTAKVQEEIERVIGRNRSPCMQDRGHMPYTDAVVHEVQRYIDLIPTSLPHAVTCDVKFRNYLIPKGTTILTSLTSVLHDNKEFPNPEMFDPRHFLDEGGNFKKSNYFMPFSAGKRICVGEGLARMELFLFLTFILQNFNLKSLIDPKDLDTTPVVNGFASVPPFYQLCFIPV", "assay": "Inhibition of human CYP2C19 using fluorogenic substrate preincubated with co-factor for 10 mins followed by enzyme-substrate addition by fluorometric method", "format": "ADME", "method_in_brief": "as §4"}}, "note": "Active and inactive are the calls of the source. The rule behind the calls is not given here."}
{"smiles": "CN1CC[C@H](c2c(O)cc(O)c3c(=O)cc(/C=C/c4c(Cl)cccc4Cl)oc23)[C@H](O)C1", "values": [{"measurement": "solubility thermodynamic at 5 h", "setting": "[1]", "result": 2.29, "unit": "µg/mL"}, {"measurement": "GI50", "setting": "HCT-116 [2]", "result": 5, "unit": "µM"}, {"measurement": "Activity", "setting": "MIA PaCa-2 [3]", "result": 33, "unit": "%"}, {"measurement": "AUC", "setting": "[4]", "result": 5.68, "unit": "µM·h"}, {"measurement": "AUC", "setting": "[5]", "result": 11.3, "unit": "µM·h"}, {"measurement": "GI50", "setting": "MIA PaCa-2 [6]", "result": 1, "unit": "µM"}, {"measurement": "inhibition", "setting": "[7]", "result": "> 98", "unit": "%"}, {"measurement": "Drug uptake", "setting": "Kidney", "result": "Active"}, {"measurement": "Activity", "setting": "MIA PaCa-2 [8]", "result": "Active"}, {"measurement": "Activity", "setting": "MIA PaCa-2 [9]", "result": "Active"}, {"measurement": "IC50", "setting": "CDK2/Cyclin A2", "result": "0.0155 to 0.016", "unit": "µM"}, {"measurement": "GI50", "setting": "MCF7", "result": 4, "unit": "µM"}, {"measurement": "inhibition of growth at 10 µM", "setting": "HL-60", "result": 90, "unit": "%"}, {"measurement": "Activity", "setting": "Mus musculus [10]", "result": "Non-Toxic"}, {"measurement": "TGI", "setting": "HCT-116 [11]", "result": "inactive"}, {"measurement": "Activity", "setting": "MIA PaCa-2 [12]", "result": "Dose-dependent effect"}, {"measurement": "IC50", "setting": "Cytochrome P450 2D6", "result": "> 20", "unit": "µM"}, {"measurement": "hepatocyte CLint at 3 µM", "setting": "[13]", "result": 9.2, "unit": "µL/min/1e6 cells"}, {"measurement": "AUC", "setting": "[14]", "result": 15.9, "unit": "µM·h"}, {"measurement": "GI50", "setting": "NCI-H226", "result": 4, "unit": "µM"}, {"measurement": "CLint", "setting": "Liver", "result": 45, "unit": "µL/min/mg"}, {"measurement": "half-life at 3 µM", "setting": "[15]", "result": 6.27, "unit": "h"}, {"measurement": "Drug uptake", "setting": "Lung", "result": "Active"}, {"measurement": "Activity", "setting": "MIA PaCa-2 [16]", "result": "Active"}, {"measurement": "C0", "setting": "[17]", "result": 859, "unit": "ng/mL"}, {"measurement": "IC50", "setting": "CDK3/Cyclin E", "result": "> 1", "unit": "µM"}, {"measurement": "fraction unbound at 5 h, 3 µM", "setting": "[18]", "result": 0.028}, {"measurement": "fraction unbound at 5 h, 3 µM", "setting": "[19]", "result": 0.046}, {"measurement": "GI50 at 48 h", "setting": "[20]", "result": 18, "unit": "µM"}, {"measurement": "GI50", "setting": "MDA-MB-231", "result": 4, "unit": "µM"}, {"measurement": "inhibition", "setting": "[21]", "result": "> 98", "unit": "%"}, {"measurement": "Papp B→A at 1.5 h", "setting": "[22]", "result": 3.9, "unit": "×10⁻⁶ cm/s"}, {"measurement": "Activity", "setting": "Mus musculus [23]", "result": "Non-Toxic"}, {"measurement": "IC50", "setting": "Cytochrome P450 2C19", "result": "> 20", "unit": "µM"}]}
